Screening results: PubChem BioAssay, several laboratories
CYP2C19 act = human CYP2C19 activators, primary screen, biochemical, luminescence | recombinant CYP2C19, luciferin-H EGE luminescence; hits give high values; 0 = fully inhibited enzyme, 1 = untreated enzyme | activation factor at 5 µM | 96,000 tested, under 10 active;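 active = activation factor of at least 2 at 5 µM in the primary screen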;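 note: 0 = wells with 2.5 mM tranylcypromine and 1 = vehicle-only wells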
CYP2C9 inh = blockers of cytochrome P450 2C9 activity – biochemical, luminescence, ADME assay, primary screen; P11712; CYP2C9 Supersomes, luciferin-H conversion; inhibition, % at 5 µM; hit rate 20% among 96,000; AID 777, 2007;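 active = blocking of liver enzyme CYP2C9 beyond about 50% at 5 µM, limit read from the data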
Target sequence (P11712 whole entry, looked up): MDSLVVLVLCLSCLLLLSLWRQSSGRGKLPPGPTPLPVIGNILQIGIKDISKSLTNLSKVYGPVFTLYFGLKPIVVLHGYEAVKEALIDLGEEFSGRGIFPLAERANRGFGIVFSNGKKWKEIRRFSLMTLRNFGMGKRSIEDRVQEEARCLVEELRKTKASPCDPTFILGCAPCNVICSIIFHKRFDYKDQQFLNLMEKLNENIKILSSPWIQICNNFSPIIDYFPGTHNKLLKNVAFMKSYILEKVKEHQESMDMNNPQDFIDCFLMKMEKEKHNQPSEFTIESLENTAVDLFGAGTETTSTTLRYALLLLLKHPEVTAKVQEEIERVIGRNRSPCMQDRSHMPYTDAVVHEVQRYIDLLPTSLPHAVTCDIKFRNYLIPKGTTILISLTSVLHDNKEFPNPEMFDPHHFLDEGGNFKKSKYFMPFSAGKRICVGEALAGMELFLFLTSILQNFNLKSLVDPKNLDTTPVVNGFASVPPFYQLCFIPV
E coli WT exp = growth inhibitors of wild-type E. coli, primary screen, strain BW25113, expanded library, OD600. OD600 absorbance. hit rate 0.15% among 98,000. growth inhibition, % at 100 µM;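 active = growth inhibition above about 50% at one test dose, limit read from the data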;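 note: growth measured after 20 h incubation at 37 °C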
CYP2C19 inh = blockers of cytochrome P450 2C19 activity – biochemical, luminescence, ADME assay, primary screen | AID 778, 2007 | hit rate 21% among 96,000 | CYP2C19 Supersomes, luciferin-H EGE luminescence, 30 min | P33261 | inhibition, % at 5 µM;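 active = CYP2C19 inhibition above a set limit at 5 µM in the primary screen, cut at about 50% in these data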;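 note: plate controls were negative control wells for no effect and 2.5 mM tranylcypromine positive control for full effect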
CYP2C9 activ = human CYP2C9 activators, primary screen, biochemical, luminescence. Cytochrome P450 2C9 (Homo sapiens), P11712. recombinant CYP2C9, luciferin-H conversion; hits give high values; factor 1 = untreated enzyme, 0 = blocked. activation factor at 5 µM. hit rate 1.4% among 96,000. AID 1024, 2008;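 active = activation factor of 2 or more for CYP2C9 at a 5 µM dose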;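 note: 0 = sulfaphenazole-blocked wells and 1 = vehicle-only wells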
tolC growth inh = growth inhibitors of E. coli tolC mutant, primary screen, strain BW25113 ΔtolC::kan, 384-well. OD615. growth inhibition, % at 10 µM (by protocol). hit rate 2.2% among 65,000;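 active = growth inhibition at or above a cutoff equal to the mean over every tested compound plus 3 SD, cut at about 60% in these data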;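 note: growth measured after 20 h incubation at 37 °C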
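Doses: one dose of 10 µM final / Material: E. coli BW25113 ΔtolC::kan, tolC deletion mutant strain / Buffer or medium: LB with kanamycin 50 µg/mL / Evaluation: percent growth inhibition / Detection: optical density read at 615 nm / Incubation: 37 °C, 20 h exposure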
* marks the source's active call; other numbers are inactive results. The list is not random: actives were taken first. Their share in the collection is about 29%.

For O=C1C(=O)N(CCCn2ccnc2)C(c2cccnc2)/C1=C(/O)c1ccc(Cl)cc1 (stereo not drawn) the results were tolC growth inh -10.4.
Screening O=C(Nc1ccc(N2CCCCC2)c(Cl)c1)c1ncn[nH]1 returned CYP2C19 act 0.9, CYP2C9 inh -8.1, E coli WT exp -22.0, CYP2C19 inh 9.8, CYP2C9 activ 1.1 and tolC growth inh 7.3.
Screening O=C(CSc1nc(-c2ccco2)cc(C(F)(F)F)n1)NCCc1ccccc1 returned CYP2C19 act 0.8, CYP2C9 inh 30.4, E coli WT exp -8.0, CYP2C19 inh 15.7, CYP2C9 activ 0.7 and tolC growth inh 22.9.
Cc1cc(C)nc(NS(=O)(=O)c2ccc(N3C(=O)C4CC=C(Cl)CC4C3=O)cc2)n1 (stereo not drawn) was read as CYP2C19 act 1, CYP2C9 inh 1.9, E coli WT exp -1.0, CYP2C19 inh 2.7, CYP2C9 activ 1 and tolC growth inh 3.1.
`COc1ccc(NC(=O)CSc2nnc(Cc3cccs3)n2-c2ccc(C)cc2)cc1` gave CYP2C19 act 0.3, CYP2C9 inh 51.2*, E coli WT exp -24.0, CYP2C19 inh 72.7* and CYP2C9 activ 0.5.
`CCOC(=O)C1=C(C)N=C2SC(C)C(=O)N2C1c1ccc(C(=O)OC)cc1` (stereo not drawn) gave CYP2C19 act 0.3, CYP2C9 inh 58.4*, E coli WT exp -4.0, CYP2C19 inh 73.2*, CYP2C9 activ 0.4 and tolC growth inh 16.8.
CCCCOc1ccc(/C(O)=C2/C(=O)C(=O)N(CCCOC)C2c2ccncc2)cc1C (stereo not drawn) was read as CYP2C19 act 1, CYP2C9 inh 14.4, E coli WT exp 6.0, CYP2C19 inh -0.6, CYP2C9 activ 0.9 and tolC growth inh 0.7.
Screening O=C(c1ccc(Br)cc1)C1CCc2occc2C1=O (stereo not drawn) returned CYP2C19 act 0, CYP2C9 inh 65.8*, E coli WT exp 10.0, CYP2C19 inh 97.1*, CYP2C9 activ 0.3 and tolC growth inh 24.9.
For COc1ccc(Cl)cc1NC(=O)C12CCC(C)(C(=O)O1)C2(C)C (stereo not drawn) the results were CYP2C19 act 0.2, CYP2C9 inh -65.0, E coli WT exp -1.0, CYP2C19 inh 83.1* and CYP2C9 activ 1.6.
`O=C(Cn1nnc(-c2ccccc2NC(=O)c2ccccc2)n1)Nc1ccc2c(c1)OCCO2` gave CYP2C19 act 1.1, CYP2C9 inh 6.0, E coli WT exp -7.0, CYP2C19 inh -12.3 and CYP2C9 activ 0.9.
Screening O=S(=O)(NC1CC1)c1ccc(S(=O)(=O)N2CCCC(c3nc(-c4cccnc4)no3)C2)cc1 (stereo not drawn) returned CYP2C19 act 0.3, CYP2C9 inh 59.2*, E coli WT exp 1.0, CYP2C19 inh 69.7*, CYP2C9 activ 0.4 and tolC growth inh -7.8.
For Cc1ccc(-c2nnc3n2N=C(c2ccccc2Br)CS3)cc1 the results were CYP2C19 act 0.6, CYP2C9 inh 43.0, E coli WT exp -2.0, CYP2C19 inh 41.1, CYP2C9 activ 0.6 and tolC growth inh 19.3.
Screening CCn1c(SCC(=O)Nc2ccc3c(c2)OCO3)nnc1-c1ccccc1O returned CYP2C19 act 0.2, CYP2C9 inh 79.3*, E coli WT exp -2.0, CYP2C19 inh 76.2*, CYP2C9 activ 0.2 and tolC growth inh 41.6.
For O=C(Cn1c(CN2CCCCC2)nc2ccccc2c1=O)NCc1ccco1 the results were CYP2C19 act 0.5, CYP2C9 inh 75.0*, E coli WT exp 8.0, CYP2C19 inh 54.7*, CYP2C9 activ 0.3 and tolC growth inh -8.3.
For Cc1nn(Cc2ccccc2)c(C)c1NC(=O)CSc1nnc(-c2cc(Cl)ccc2O)n1C the results were CYP2C19 act 0.9, CYP2C9 inh 43.4, E coli WT exp 5.0, CYP2C19 inh 14.3, CYP2C9 activ 0.6 and tolC growth inh 12.1.
O=C(CSc1ccsc1[N+](=O)[O-])NCCc1ccccc1 was read as CYP2C19 act 0.8, CYP2C9 inh 55.0*, E coli WT exp 0.0, CYP2C19 inh 21.9 and CYP2C9 activ 0.4.
